Reference: ChEMBL document CHEMBL1136700, “Identification of a broad-spectrum azasordarin with improved pharmacokinetic properties” (Bioorg Med Chem Lett, 2003)
In brackets after ≈: the same amount, converted by molar mass.

These compounds were tested on Candida albicans (assay: Minimum inhibitory concentration (MIC) to Candida albicans after 48 hr). Details: not given.
Type: functional
Summary of the method: (§1)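 Antifungal susceptibility read visually; MIC taken as lowest drug concentration giving 90–100% inhibition of visible growth relative to drug-free controls, read over 48 h, or after 24 h where footnoted. Organisms: C. parapsilosis, C. albicans, Cryptococcus neoformans, C. glabrata, Aspergillus fumigatus, Aspergillus flavus.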
With `COc1ccc(CN2C[C@H](OCC34C[C@@H]5[C@H](C)CC[C@H]5C5(C=O)CC3C=C(C(C)C)[C@@]45C(=O)O)OC[C@H]2C)cc1` the MIC was under 0.06 µg/mL. `C=C(Cl)CN1C[C@H](OCC23C[C@@H]4[C@H](C)CC[C@H]4C4(C=O)CC2C=C(C(C)C)[C@@]34C(=O)O)OC[C@H]1C(F)(F)F` showed an MIC of under 0.06 µg/mL. `C=C(Cl)CON1C[C@H](OCC23C[C@@H]4[C@H](C)CC[C@H]4C4(C=O)CC2C=C(C(C)C)[C@@]34C(=O)O)OC[C@H]1C` showed an MIC of 0.125 µg/mL (≈ 0.239 µM). `CC(C)C1=CC2CC3(C=O)[C@@H]4CC[C@@H](C)[C@H]4CC2(CO[C@H]2CN(S(=O)(=O)C4CC4)[C@H](C)CO2)[C@]13C(=O)O` showed an MIC of 32 µg/mL (≈ 59.7 µM). In the case of `C=C(Br)CN1C[C@H](OCC23C[C@@H]4[C@H](C)CC[C@H]4C4(C=O)CC2C=C(C(C)C)[C@@]34C(=O)O)OC[C@H]1C`, the MIC was under 0.06 µg/mL. In the case of `CC(C)=CCN1C[C@H](OCC23C[C@@H]4[C@H](C)CC[C@H]4C4(C=O)CC2C=C(C(C)C)[C@@]34C(=O)O)OC[C@H]1C`, the MIC was 0.25 µg/mL (≈ 0.5 µM). `C=C(Cl)CN1C[C@H](OCC23C[C@@H]4[C@H](C)CC[C@H]4C4(C=O)CC2C=C(C(C)C)[C@@]34C(=O)O)O[C@@H]2CCC[C@H]21` was tested, and the MIC was under 0.06 µg/mL.

The compounds below were run on Nakaseomyces glabratus (assay: Minimum inhibitory concentration (MIC) to Candida glabrata after 48 hours). Details: Nakaseomyces glabratus, 48 h; read-out: MIC.
Type: functional
Summary of the method: as §1
`COc1ccc(CN2C[C@H](OCC34C[C@@H]5[C@H](C)CC[C@H]5C5(C=O)CC3C=C(C(C)C)[C@@]45C(=O)O)OC[C@H]2C)cc1` was tested, and the MIC was under 0.06 µg/mL. With `C=C(Cl)CN1C[C@H](OCC23C[C@@H]4[C@H](C)CC[C@H]4C4(C=O)CC2C=C(C(C)C)[C@@]34C(=O)O)OC[C@H]1C(F)(F)F` the MIC was 1 µg/mL (≈ 1.79 µM). `C=C(Cl)CON1C[C@H](OCC23C[C@@H]4[C@H](C)CC[C@H]4C4(C=O)CC2C=C(C(C)C)[C@@]34C(=O)O)OC[C@H]1C` gave an MIC of 2 µg/mL (≈ 3.83 µM). In the case of `CC(C)C1=CC2CC3(C=O)[C@@H]4CC[C@@H](C)[C@H]4CC2(CO[C@H]2CN(S(=O)(=O)C4CC4)[C@H](C)CO2)[C@]13C(=O)O`, the MIC was 128 µg/mL (≈ 239 µM). `C=C(Br)CN1C[C@H](OCC23C[C@@H]4[C@H](C)CC[C@H]4C4(C=O)CC2C=C(C(C)C)[C@@]34C(=O)O)OC[C@H]1C` was tested, and the MIC was 0.125 µg/mL (≈ 0.227 µM). For `CC(C)=CCN1C[C@H](OCC23C[C@@H]4[C@H](C)CC[C@H]4C4(C=O)CC2C=C(C(C)C)[C@@]34C(=O)O)OC[C@H]1C`, the MIC was 8 µg/mL (≈ 16 µM). For `C=C(Cl)CN1C[C@H](OCC23C[C@@H]4[C@H](C)CC[C@H]4C4(C=O)CC2C=C(C(C)C)[C@@]34C(=O)O)O[C@@H]2CCC[C@H]21`, the MIC was 0.125 µg/mL (≈ 0.235 µM).

These compounds were tested on Candida parapsilosis (assay: Minimum inhibitory concentration (MIC) to Candida parapsilosis after 48 hr). Details: Lodderomyces parapsilosis, 48 h; read-out: MIC.
Type: functional
Summary of the method: as §1
`COc1ccc(CN2C[C@H](OCC34C[C@@H]5[C@H](C)CC[C@H]5C5(C=O)CC3C=C(C(C)C)[C@@]45C(=O)O)OC[C@H]2C)cc1` showed an MIC of 4 µg/mL (≈ 7.25 µM). `C=C(Cl)CN1C[C@H](OCC23C[C@@H]4[C@H](C)CC[C@H]4C4(C=O)CC2C=C(C(C)C)[C@@]34C(=O)O)OC[C@H]1C(F)(F)F` showed an MIC of over 128 µg/mL. `C=C(Cl)CON1C[C@H](OCC23C[C@@H]4[C@H](C)CC[C@H]4C4(C=O)CC2C=C(C(C)C)[C@@]34C(=O)O)OC[C@H]1C` gave an MIC of over 128 µg/mL. With `CC(C)C1=CC2CC3(C=O)[C@@H]4CC[C@@H](C)[C@H]4CC2(CO[C@H]2CN(S(=O)(=O)C4CC4)[C@H](C)CO2)[C@]13C(=O)O` the MIC was over 128 µg/mL. Compound `C=C(Br)CN1C[C@H](OCC23C[C@@H]4[C@H](C)CC[C@H]4C4(C=O)CC2C=C(C(C)C)[C@@]34C(=O)O)OC[C@H]1C` has an MIC of 4 µg/mL (≈ 7.27 µM). Work on `CC(C)=CCN1C[C@H](OCC23C[C@@H]4[C@H](C)CC[C@H]4C4(C=O)CC2C=C(C(C)C)[C@@]34C(=O)O)OC[C@H]1C` yielded an MIC of over 128 µg/mL. `C=C(Cl)CN1C[C@H](OCC23C[C@@H]4[C@H](C)CC[C@H]4C4(C=O)CC2C=C(C(C)C)[C@@]34C(=O)O)O[C@@H]2CCC[C@H]21` showed an MIC of 4 µg/mL (≈ 7.52 µM).

What follows are compounds tested on Cryptococcus neoformans (assay: Minimum inhibitory concentration against Cryptococcus neoformans after 48 hours). Details: not given.
Type: functional
Summary of the method: as §1
`COc1ccc(CN2C[C@H](OCC34C[C@@H]5[C@H](C)CC[C@H]5C5(C=O)CC3C=C(C(C)C)[C@@]45C(=O)O)OC[C@H]2C)cc1` gave an MIC of 0.5 µg/mL (≈ 0.906 µM). Work on `C=C(Cl)CN1C[C@H](OCC23C[C@@H]4[C@H](C)CC[C@H]4C4(C=O)CC2C=C(C(C)C)[C@@]34C(=O)O)OC[C@H]1C(F)(F)F` yielded an MIC of over 128 µg/mL. Compound `C=C(Cl)CON1C[C@H](OCC23C[C@@H]4[C@H](C)CC[C@H]4C4(C=O)CC2C=C(C(C)C)[C@@]34C(=O)O)OC[C@H]1C` has an MIC of 1 µg/mL (≈ 1.92 µM). Compound `CC(C)C1=CC2CC3(C=O)[C@@H]4CC[C@@H](C)[C@H]4CC2(CO[C@H]2CN(S(=O)(=O)C4CC4)[C@H](C)CO2)[C@]13C(=O)O` has an MIC of over 128 µg/mL. `C=C(Br)CN1C[C@H](OCC23C[C@@H]4[C@H](C)CC[C@H]4C4(C=O)CC2C=C(C(C)C)[C@@]34C(=O)O)OC[C@H]1C` was tested, and the MIC was under 0.06 µg/mL. In the case of `CC(C)=CCN1C[C@H](OCC23C[C@@H]4[C@H](C)CC[C@H]4C4(C=O)CC2C=C(C(C)C)[C@@]34C(=O)O)OC[C@H]1C`, the MIC was over 128 µg/mL. Work on `C=C(Cl)CN1C[C@H](OCC23C[C@@H]4[C@H](C)CC[C@H]4C4(C=O)CC2C=C(C(C)C)[C@@]34C(=O)O)O[C@@H]2CCC[C@H]21` yielded an MIC of 0.25 µg/mL (≈ 0.47 µM).

Each compound was assayed on Aspergillus fumigatus (assay: Minimum inhibitory concentration (MIC) to Aspergillus fumigatus after 48 hr). Details: Aspergillus fumigatus, 48 h; read-out: MIC.
Type: functional
Summary of the method: as §1
In the case of `COc1ccc(CN2C[C@H](OCC34C[C@@H]5[C@H](C)CC[C@H]5C5(C=O)CC3C=C(C(C)C)[C@@]45C(=O)O)OC[C@H]2C)cc1`, the MIC was over 128 µg/mL. For `C=C(Cl)CN1C[C@H](OCC23C[C@@H]4[C@H](C)CC[C@H]4C4(C=O)CC2C=C(C(C)C)[C@@]34C(=O)O)OC[C@H]1C(F)(F)F`, the MIC was over 128 µg/mL. `C=C(Cl)CON1C[C@H](OCC23C[C@@H]4[C@H](C)CC[C@H]4C4(C=O)CC2C=C(C(C)C)[C@@]34C(=O)O)OC[C@H]1C` showed an MIC of over 128 µg/mL. Compound `CC(C)C1=CC2CC3(C=O)[C@@H]4CC[C@@H](C)[C@H]4CC2(CO[C@H]2CN(S(=O)(=O)C4CC4)[C@H](C)CO2)[C@]13C(=O)O` has an MIC of over 128 µg/mL. For `C=C(Br)CN1C[C@H](OCC23C[C@@H]4[C@H](C)CC[C@H]4C4(C=O)CC2C=C(C(C)C)[C@@]34C(=O)O)OC[C@H]1C`, the MIC was 128 µg/mL (≈ 233 µM). `CC(C)=CCN1C[C@H](OCC23C[C@@H]4[C@H](C)CC[C@H]4C4(C=O)CC2C=C(C(C)C)[C@@]34C(=O)O)OC[C@H]1C` showed an MIC of over 128 µg/mL. For `C=C(Cl)CN1C[C@H](OCC23C[C@@H]4[C@H](C)CC[C@H]4C4(C=O)CC2C=C(C(C)C)[C@@]34C(=O)O)O[C@@H]2CCC[C@H]21`, the MIC was 64 µg/mL (≈ 120 µM).

What follows are compounds tested on Aspergillus flavus (assay: Minimum inhibitory concentration (MIC) against Aspergillus flavus after 24 hours). Details: Aspergillus flavus, 24 h; read-out: MIC.
Type: functional
Summary of the method: as §1
`COc1ccc(CN2C[C@H](OCC34C[C@@H]5[C@H](C)CC[C@H]5C5(C=O)CC3C=C(C(C)C)[C@@]45C(=O)O)OC[C@H]2C)cc1` gave an MIC of over 128 µg/mL. `C=C(Cl)CN1C[C@H](OCC23C[C@@H]4[C@H](C)CC[C@H]4C4(C=O)CC2C=C(C(C)C)[C@@]34C(=O)O)OC[C@H]1C(F)(F)F` gave an MIC of over 128 µg/mL. In the case of `C=C(Cl)CON1C[C@H](OCC23C[C@@H]4[C@H](C)CC[C@H]4C4(C=O)CC2C=C(C(C)C)[C@@]34C(=O)O)OC[C@H]1C`, the MIC was over 128 µg/mL. `CC(C)C1=CC2CC3(C=O)[C@@H]4CC[C@@H](C)[C@H]4CC2(CO[C@H]2CN(S(=O)(=O)C4CC4)[C@H](C)CO2)[C@]13C(=O)O` was tested, and the MIC was over 128 µg/mL. For `C=C(Br)CN1C[C@H](OCC23C[C@@H]4[C@H](C)CC[C@H]4C4(C=O)CC2C=C(C(C)C)[C@@]34C(=O)O)OC[C@H]1C`, the MIC was 4 µg/mL (≈ 7.27 µM). With `CC(C)=CCN1C[C@H](OCC23C[C@@H]4[C@H](C)CC[C@H]4C4(C=O)CC2C=C(C(C)C)[C@@]34C(=O)O)OC[C@H]1C` the MIC was over 128 µg/mL. In the case of `C=C(Cl)CN1C[C@H](OCC23C[C@@H]4[C@H](C)CC[C@H]4C4(C=O)CC2C=C(C(C)C)[C@@]34C(=O)O)O[C@@H]2CCC[C@H]21`, the MIC was 4 µg/mL (≈ 7.52 µM).
